Active and inactive are the calls of the source. The rule behind the calls is not given here.
What was measured:
[1] = biological target: Neuronal acetylcholine receptor subunit alpha-7 (Homo sapiens) (UniProt P36544); test: (§1) Agonist activity at alpha7 nAChR in human SH-SY5Y cells assessed as release of intracellular calcium at 50 nM preincubated for 20 mins with alpha7 nAChR antagonist alpha-bungarotoxin and for 1 min with alpha7 nAChR PAM PNU120596 prior to compound addition by Fluo-3 AM staining-based fluorescence spectral scanning multimode reader analysis; type: cell-based
Sequence of Neuronal acetylcholine receptor subunit alpha-7 (Homo sapiens) (P36544 whole entry): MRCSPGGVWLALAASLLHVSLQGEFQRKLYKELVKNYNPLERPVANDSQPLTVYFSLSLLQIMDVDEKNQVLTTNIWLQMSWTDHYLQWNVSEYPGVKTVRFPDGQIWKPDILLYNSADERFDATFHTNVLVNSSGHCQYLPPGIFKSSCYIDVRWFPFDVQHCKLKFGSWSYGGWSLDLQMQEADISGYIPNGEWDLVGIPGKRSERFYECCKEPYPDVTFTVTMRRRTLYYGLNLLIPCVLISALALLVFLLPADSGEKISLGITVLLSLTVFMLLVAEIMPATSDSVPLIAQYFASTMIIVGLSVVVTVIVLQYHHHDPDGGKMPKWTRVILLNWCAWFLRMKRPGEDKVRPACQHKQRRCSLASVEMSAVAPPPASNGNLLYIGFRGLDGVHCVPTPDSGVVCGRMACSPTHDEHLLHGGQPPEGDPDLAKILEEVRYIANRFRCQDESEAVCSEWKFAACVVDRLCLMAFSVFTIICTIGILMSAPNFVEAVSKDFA
Procedure, shortened: (§2)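 Differentiated SH-SY5Y cells loaded with fluo-3 AM as above, then preincubated 20 min at r.t. in Tyrode's solution with 100 nM α-bungarotoxin. PNU-120596 added 1 min before test agent or 3 mM choline. Fluorescence read at Ex 506/Em 526 nm, response expressed as % of (Fmax−Fmin) from 0.3% Triton X-100 then 100 mM MnCl2. 5 experiments in duplicate, mean ± SEM.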

[2] = biological target: T1, 5-hydroxytryptamine receptor 3A (Homo sapiens, UniProt P46098); test: Displacement of [3H]BRL 43694 from human 5HT3R by radioligand displacement assay
T1 sequence (P46098 whole entry): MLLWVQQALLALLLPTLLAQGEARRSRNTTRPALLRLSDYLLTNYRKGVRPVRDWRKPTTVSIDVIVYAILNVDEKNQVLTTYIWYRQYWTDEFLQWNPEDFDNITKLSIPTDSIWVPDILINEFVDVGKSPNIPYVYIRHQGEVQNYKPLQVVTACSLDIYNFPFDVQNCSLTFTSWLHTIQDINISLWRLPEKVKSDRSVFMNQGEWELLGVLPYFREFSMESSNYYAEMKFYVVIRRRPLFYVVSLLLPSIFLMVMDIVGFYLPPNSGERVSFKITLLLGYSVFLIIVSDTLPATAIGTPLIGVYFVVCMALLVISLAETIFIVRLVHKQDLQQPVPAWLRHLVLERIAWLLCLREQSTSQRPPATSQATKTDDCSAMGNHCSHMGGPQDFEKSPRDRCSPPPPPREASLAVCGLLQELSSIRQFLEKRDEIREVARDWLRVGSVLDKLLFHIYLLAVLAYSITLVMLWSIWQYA

[3] = biological target: Neuronal acetylcholine receptor subunit alpha-7 (Homo sapiens) (UniProt P36544); test: (§3) Agonist activity at alpha7 nAChR in human SH-SY5Y cells assessed as increase in intracellular calcium release at 50 nM preincubated for 1 min with alpha7 nAchR PAM PNU120596 prior to compound addition by Fluo-3 AM staining-based fluorescence spectral scanning multimode reader analysis; type: cell-based
Procedure, shortened: (§4)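 SH-SY5Y (ATCC) grown in MEM/F12 1:1 with 10% heat-inactivated FBS, differentiated with 10 μM retinoic acid for 7 days. Cells loaded with 10 μM fluo-3 AM plus 0.02% Pluronic F127 for 1 h at r.t. in the dark, then preincubated 20 min at r.t. in Tyrode's solution with vehicle. PNU-120596 added in the last minute. Fluorescence read at Ex 506/Em 526 nm, normalised to Triton (Fmax) and MnCl2 (Fmin). 5 experiments in duplicate, mean ± SEM.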

[4] = biological target: Neuronal acetylcholine receptor; alpha4/beta2 (Homo sapiens, UniProt P17787+P43681); test: Displacement of [3H]cytisine from human recombinant alpha4beta2 nAChR incubated for 120 mins by radiometric scintillation analysis; type: protein-complex assay
Sequence of Neuronal acetylcholine receptor; alpha4/beta2 (P17787 whole entry): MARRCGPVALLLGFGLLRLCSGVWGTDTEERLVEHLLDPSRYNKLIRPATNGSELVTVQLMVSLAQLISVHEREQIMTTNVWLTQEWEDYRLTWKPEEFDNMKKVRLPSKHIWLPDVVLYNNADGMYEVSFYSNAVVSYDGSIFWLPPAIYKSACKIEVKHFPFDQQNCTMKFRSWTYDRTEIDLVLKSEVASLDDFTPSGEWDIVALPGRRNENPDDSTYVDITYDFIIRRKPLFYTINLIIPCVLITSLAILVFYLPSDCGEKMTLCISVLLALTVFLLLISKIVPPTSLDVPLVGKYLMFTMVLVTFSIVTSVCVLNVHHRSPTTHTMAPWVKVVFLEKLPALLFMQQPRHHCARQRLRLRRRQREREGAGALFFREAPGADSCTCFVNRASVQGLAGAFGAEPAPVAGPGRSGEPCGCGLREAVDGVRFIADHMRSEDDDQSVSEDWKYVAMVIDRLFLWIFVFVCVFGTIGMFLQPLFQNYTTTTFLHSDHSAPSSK
Sequence of Neuronal acetylcholine receptor; alpha4/beta2 (P43681 whole entry): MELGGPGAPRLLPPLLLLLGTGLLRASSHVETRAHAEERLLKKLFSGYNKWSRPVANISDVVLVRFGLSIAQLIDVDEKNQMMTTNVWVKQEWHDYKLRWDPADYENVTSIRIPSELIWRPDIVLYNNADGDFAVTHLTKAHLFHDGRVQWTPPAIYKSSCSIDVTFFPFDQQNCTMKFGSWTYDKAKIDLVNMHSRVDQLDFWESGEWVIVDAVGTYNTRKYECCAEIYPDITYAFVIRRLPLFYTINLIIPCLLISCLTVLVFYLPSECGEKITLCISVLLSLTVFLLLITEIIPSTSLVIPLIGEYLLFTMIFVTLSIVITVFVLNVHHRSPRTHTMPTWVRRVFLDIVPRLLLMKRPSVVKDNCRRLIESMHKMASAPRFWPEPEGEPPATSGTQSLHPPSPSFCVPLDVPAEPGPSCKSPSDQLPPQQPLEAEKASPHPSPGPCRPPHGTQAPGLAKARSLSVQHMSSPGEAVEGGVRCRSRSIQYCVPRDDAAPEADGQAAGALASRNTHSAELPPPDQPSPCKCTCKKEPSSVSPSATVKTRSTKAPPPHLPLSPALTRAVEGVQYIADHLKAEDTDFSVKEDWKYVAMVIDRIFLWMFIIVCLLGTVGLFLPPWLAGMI

SH-SY5Y [5] = test: Cytotoxicity against human SH-SY5Y cells assessed as cell viability at 50 nM to 5 uM incubated for 48 hrs by MTS assay; type: cell-based; settings: 0.05 µM
Procedure, shortened: (§5)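 Retinoic acid-differentiated SH-SY5Y cells exposed for 48 h to 10, 100 and 1000 × Ki of each agent. MTS added for 3 h, absorbance read at 490 nm. Viability given as % of vehicle-treated cells. 4 independent experiments in triplicate, mean ± SEM.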

[6] = biological target: Neuronal acetylcholine receptor subunit alpha-7 (Rattus norvegicus, UniProt Q05941); test: Displacement of [125I]-alpha-bungarotoxin from alpha7 nAChR in Wistar rat brain membrane incubated for 3 hrs by gamma counting analysis; type: cell membranes
Sequence of Neuronal acetylcholine receptor subunit alpha-7 (Q05941 whole entry): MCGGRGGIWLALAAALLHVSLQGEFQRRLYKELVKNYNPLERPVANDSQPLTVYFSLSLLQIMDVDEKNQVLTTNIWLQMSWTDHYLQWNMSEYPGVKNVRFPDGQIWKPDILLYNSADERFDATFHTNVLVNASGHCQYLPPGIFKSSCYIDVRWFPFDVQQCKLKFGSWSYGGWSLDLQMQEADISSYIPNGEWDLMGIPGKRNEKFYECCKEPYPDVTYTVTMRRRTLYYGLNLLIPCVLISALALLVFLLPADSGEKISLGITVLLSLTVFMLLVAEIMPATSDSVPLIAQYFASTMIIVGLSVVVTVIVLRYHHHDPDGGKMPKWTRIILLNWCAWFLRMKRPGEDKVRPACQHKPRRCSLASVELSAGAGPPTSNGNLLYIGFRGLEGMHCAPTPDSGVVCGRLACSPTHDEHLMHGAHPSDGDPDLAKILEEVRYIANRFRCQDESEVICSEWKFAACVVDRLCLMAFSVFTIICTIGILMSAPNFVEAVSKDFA
Procedure, shortened: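 Frontal cortex membranes from male Wistar rats (2 rats per experiment), homogenised in pH 7.4 HEPES buffer and spun at 45,000×g. 25 μg protein incubated with 2 nM [125I]α-bungarotoxin and 10^-10 to 10^-6 M competitor in pH 7.4 Tris-HCl with Ca/Mg for 3 h at 22 °C. Nonspecific binding defined with 1 μM α-bungarotoxin. Filtered on PEI-soaked GF/C, gamma counted. IC50 read graphically, converted to Ki.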

[7] = biological target: Neuronal acetylcholine receptor subunit alpha-7 (Homo sapiens) (UniProt P36544); test: as §1, with “3” for “50”; type: cell-based; procedure, shortened: as §2
[8] = biological target: Neuronal acetylcholine receptor subunit alpha-7 (Homo sapiens) (UniProt P36544); test: as §3, with “3” for “50”, “analysis relative to choline” for “analysis”; type: cell-based; procedure, shortened: as §4
SH-SY5Y [9] = test: Cytotoxicity against human SH-SY5Y cells assessed as cell viability at 0.003 to 3 uM incubated for 48 hrs by MTS assay; type: cell-based; procedure, shortened: as §5
[10] = biological target: Neuronal acetylcholine receptor subunit alpha-7 (Homo sapiens) (UniProt P36544); test: Agonist activity at alpha7 nAChR in human SH-SY5Y cells assessed as intracellular calcium release at 7 nM preincubated for 1 min with alpha7 nAchR PAM PNU120596 prior to compound addition by Fluo-3 AM staining-based fluorescence spectral scanning multimode reader analysis; type: cell-based; procedure, shortened: as §4
SH-SY5Y [11] = test: Cytotoxicity against human SH-SY5Y cells assessed as cell viability at 0.13 to 1.3 uM incubated for 48 hrs by MTS assay; type: cell-based; procedure, shortened: as §5
[12] = biological target: Neuronal acetylcholine receptor subunit alpha-7 (Homo sapiens) (UniProt P36544); test: Agonist activity at alpha7 nAChR in human SH-SY5Y cells assessed as increase in intracellular calcium release at 130 nM preincubated for 1 min with alpha7 nAchR PAM PNU120596 prior to compound addition by Fluo-3 AM staining-based fluorescence spectral scanning multimode reader analysis; type: cell-based; procedure, shortened: as §4
[13] = Cytotoxicity against human SH-SY5Y cells assessed as reduction in cell viability at 13 uM incubated for 48 hrs by MTS assay relative to control; type: cell-based; settings: read-out: INH; procedure, shortened: as §5
[14] = biological target: Neuronal acetylcholine receptor subunit alpha-7 (Homo sapiens) (UniProt P36544); test: as §1, with “130” for “50”; type: cell-based; procedure, shortened: as §2

Row | Compound | Ki [6] | also measured
1 | FCc1ccc(-c2ccc(-c3cn([C@H]4CN5CCC4CC5)nn3)s2)cc1 |  | Activity [1]: inactive; Ki [2]: > 1000 nM; Activity [3]: Active; Ki [4]: > 1000 nM; Activity (SH-SY5Y [5]): Non-Toxic
2 | FCc1cccc(-c2ccc(-c3cn([C@H]4CN5CCC4CC5)nn3)s2)c1 | 42 nM | 
3 | FCCc1ccc(-c2ccc(-c3cn([C@H]4CN5CCC4CC5)nn3)s2)cc1 | 157 nM | 
4 | c1cc(-c2ccc(CN3CCCCC3)cc2)cc(-c2cn([C@H]3CN4CCC3CC4)nn2)c1 | 3 nM | 
5 | c1cc(-c2ccc(CN3CCOCC3)cc2)cc(-c2cn([C@H]3CN4CCC3CC4)nn2)c1 | 12.5 nM | 
6 | c1cc2c(cc1-c1ccc(-c3cn([C@H]4CN5CCC4CC5)nn3)s1)CCO2 | 60 nM | 
7 | c1cc(-c2ccc(-c3cn([C@H]4CN5CCC4CC5)nn3)s2)ccc1CN1CCCCC1 |  | Activity [7]: inactive; Ki [2]: 560 nM; Activity [8]: 80%; Activity (SH-SY5Y [9]): Non-Toxic; Ki [4]: 1000 nM
8 | Fc1ccc(-c2ccc(-c3cn([C@H]4CN5CCC4CC5)nn3)cc2)cn1 | > 1000 nM | 
9 | OCc1ccc(-c2ccc(-c3cn([C@H]4CN5CCC4CC5)nn3)cc2)s1 | 120 to 200 nM | 
10 | FCCOc1ccc(-c2ccc(-c3cn([C@H]4CN5CCC4CC5)nn3)s2)cc1 | 340 nM | 
11 | FCC1CCN(Cc2ccc(-c3ccc(-c4cn([C@H]5CN6CCC5CC6)nn4)s3)cc2)CC1 | 1.4 nM | 
12 | c1cc(CN2CCCCC2)cc(-c2cccc(-c3cn([C@H]4CN5CCC4CC5)nn3)c2)c1 | 122 nM | 
13 | COCOCCOc1ccc(-c2ccc(-c3cn([C@H]4CN5CCC4CC5)nn3)s2)cc1 | 140 nM | 
14 | Fc1ccc(-c2csc(-c3cn([C@H]4CN5CCC4CC5)nn3)c2)cn1 | 31 nM | 
15 | OCc1ccc(-c2cccc(-c3cn([C@H]4CN5CCC4CC5)nn3)c2)s1 | 0.2 nM | 
16 | OCc1ccc(-c2ccc(-c3cn([C@H]4CN5CCC4CC5)nn3)s2)s1 | 0.8 nM | 
17 | c1ccc(-c2ccc(-c3cn([C@H]4CN5CCC4CC5)nn3)s2)cc1 | 43 nM | 
18 | OCc1ccc(-c2csc(-c3cn([C@H]4CN5CCC4CC5)nn3)c2)cc1 | 1.5 nM | 
19 | c1cc(CN2CCOCC2)cc(-c2ccc(-c3cn([C@H]4CN5CCC4CC5)nn3)s2)c1 | 16 nM | 

Row | Compound | Ki [6] | also measured
20 | c1cc(CN2CCCCC2)cc(-c2ccc(-c3cn([C@H]4CN5CCC4CC5)nn3)s2)c1 | 17 nM | 
21 | OCCc1ccc(-c2ccc(-c3cn([C@H]4CN5CCC4CC5)nn3)s2)cc1 | 1.5 nM | 
22 | OC1CCN(Cc2ccc(-c3ccc(-c4cn([C@H]5CN6CCC5CC6)nn4)s3)cc2)CC1 | 0.3 nM | 
23 | c1cc(CN2CCOCC2)cc(-c2cccc(-c3cn([C@H]4CN5CCC4CC5)nn3)c2)c1 | 49 nM | 
24 | CN1CCN(Cc2cccc(-c3cccc(-c4cn([C@H]5CN6CCC5CC6)nn4)c3)c2)CC1 | 39 nM | 
25 | OCc1cccc(-c2ccc(-c3cn([C@H]4CN5CCC4CC5)nn3)s2)c1 | 0.7 nM | Activity [10]: inactive
26 | OCCOc1ccc(-c2ccc(-c3cn([C@H]4CN5CCC4CC5)nn3)s2)cc1 | 1.7 nM | 
27 | FC1CCN(Cc2ccc(-c3ccc(-c4cn([C@H]5CN6CCC5CC6)nn4)s3)cc2)CC1 | 2.8 nM | 
28 | COC(=O)c1ccc(-c2ccc(-c3cn([C@H]4CN5CCC4CC5)nn3)s2)cc1F | 80 to 90 nM | 
29 | c1cc2c(cc1-c1ccc(-c3cn([C@H]4CN5CCC4CC5)nn3)s1)OCCO2 | 140 nM | 
30 | CN1CCN(Cc2ccc(-c3cccc(-c4cn([C@H]5CN6CCC5CC6)nn4)c3)cc2)CC1 | 1.9 nM | 
31 | OCc1ccc(-c2ccc(-c3cn([C@H]4CN5CCC4CC5)nn3)cc2)cc1 | 100 to 175 nM | 
32 | OCc1ccc(-c2cccc(-c3cn([C@H]4CN5CCC4CC5)nn3)c2)cc1 | 7 nM | 
33 | CN1CCN(Cc2cccc(-c3ccc(-c4cn([C@H]5CN6CCC5CC6)nn4)s3)c2)CC1 | 16 nM | 
34 | OCc1ccc(-c2ccc(-c3cn([C@H]4CN5CCC4CC5)nn3)s2)cc1F | 12 nM | 
35 | c1csc(-c2ccc(-c3cn([C@H]4CN5CCC4CC5)nn3)cc2)c1 | 110 to 160 nM | 
36 | OCc1ccc(-c2cccc(-c3cn([C@H]4CN5CCC4CC5)nn3)c2)cc1F | 18 nM | 
37 | Fc1ccc(-c2ccc(-c3cn([C@H]4CN5CCC4CC5)nn3)s2)cn1 | 13 nM | Activity (SH-SY5Y [11]): Non-Toxic; Ki [2]: 440 nM; Activity [12]: Active; cytotoxicity at 48 h, 13 µM [13]: 15%; Ki [4]: > 1000 nM; Activity [14]: inactive
38 | NCc1ccc(-c2ccc(-c3cn([C@H]4CN5CCC4CC5)nn3)s2)cc1 | 0.3 nM | 
